Legend:
CCRF-CEM [1] = assay: Cytotoxical effect against CEM cell lines was determined by reduction of cellular viability. data represent mean value of at least two separate experiments.; type: functional; details: Homo sapiens
Outline: (§1)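 Compounds tested as ammonium salts. Cytotoxicity in CEM-SS, MT-4 or PBL cultures taken from the reduction in cellular viability. Values are means of at least two separate experiments.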

HEL [2] = assay: Anti viral activity against HEL cytotoxicity by minimum cytotoxic concentration that causes a microscopically detectable alteration of normal cell morphology after 2 day of treatment.; type: functional; details: Homo sapiens, 48 h
HEL [3] = assay: Antiviral activity was determined against (Herpes simplex virus -2) by concentration required to reduce virus induced cytopathogenicity by 50%.; type: functional, cell-based; details: Homo sapiens
HEL [4] = assay: Antiviral activity was determined against Herpes simplex virus -1 TK- in HEL cells by measuring concentration required to reduce virus induced cytopathogenicity by 50%.; type: functional, cell-based; details: Homo sapiens
HEL [5] = assay: Antiviral activity was determined against Herpes simplex virus -1 TK-/TK+ in HEL cells by measuring concentration required to reduce virus induced cytopathogenicity by 50%.; type: functional, cell-based; details: Homo sapiens
HEL [6] = assay: Antiviral activity was determined against Herpes simplex virus -1 in HEL cells by measuring concentration required to reduce virus induced cytopathogenicity by 50%.; type: functional, cell-based; details: Homo sapiens
HEL [7] = assay: Antiviral activity was determined against Human cytomegalovirus (strain Davis) in HEL cells by measuring concentration required to reduce virus induced cytopathogenicity by 50%.; type: functional, cell-based
HEL [8] = assay: Antiviral activity was determined against Vaccinia virus in HEL cells by measuring concentration required to reduce virus induced cytopathogenicity by 50%.; type: functional, cell-based; details: Homo sapiens
HEL [9] = assay: Antiviral activity was determined against Vesicular stomatitis virus in HEL cells by measuring concentration required to reduce virus induced cytopathogenicity by 50%.; type: functional, cell-based; details: Homo sapiens
HeLa [10] = assay: Anti viral activity against HeLa cytotoxicity by minimum cytotoxic concentration that causes a microscopically detectable alteration of normal cell morphology after 2 day of treatment.; type: functional; details: Homo sapiens, 48 h
HeLa [11] = assay: Antiviral activity was determined against Respiratory syncytial virus(strain Long) in HeLa cells by measuring concentration required to reduce virus induced cytopathogenicity by 50%.; type: functional, cell-based; details: Homo sapiens
Outline: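 RSV cytopathicity in HeLa cells. Compound added immediately after virus infection and left in the culture. Virus-induced cytopathogenicity scored at day 5 post-infection. IC50 in μg/mL.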

[12] = target: Human immunodeficiency virus type 1 integrase (Human immunodeficiency virus 1, UniProt Q7ZJM1); assay: Inhibition of HIV -1 Integrase
Outline: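 Purified HIV-1 integrase. 3'-processing and strand-transfer (integration) activities were measured with synthetic double-stranded oligonucleotides mimicking viral DNA ends. Compounds tested as ammonium salts. Values are means of at least two experiments.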

MOLT-4 [13] = assay: Gaint cell formation between HIV-1 (HTLV-IIIB) infected HUT-78 cells and uninfected MOLT-4(clone-8)cells; type: functional, cell-based; details: Homo sapiens
Outline: (§2)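 Syncytium assay: HUT-78 cells persistently infected with HIV-1 (HTLV-IIIB) or HIV-2 (LAV-2ROD) were co-cultured with uninfected MOLT-4 (clone 8) cells, and giant-cell formation was scored. Compounds tested as ammonium salts. Values are means of at least two experiments.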

MOLT-4 [14] = assay: Gaint cell formation between HIV-2 (LAV-2 rod) infected HUT-78 cells and uninfected MOLT-4(clone-8)cells; type: functional, cell-based; details: Homo sapiens; outline: as §2
MT4 [15] = assay: Cytotoxical effect against MT-4 cell lines was determined by reduction of cellular viability. data represent mean value of at least two separate experiments.; type: functional; details: Homo sapiens; outline: as §1
MT4 [16] = assay: Viral cytopathicity against HIV -2 (LAV-2 rod)strain determined in MT-4 cells; type: functional, cell-based; details: Homo sapiens
MT4 [17] = assay: Viral cytopathicity against HIV -I (HTLV-IIIb) strain determined in MT-4 cells; type: functional, cell-based; details: Homo sapiens
MDCK [18] = assay: Anti viral activity against MDCK cytotoxicity by minimum cytotoxic concentration that causes a microscopically detectable alteration of normal cell morphology after 2 day of treatment.; type: functional; details: Canis lupus familiaris, 48 h
MDCK [19] = assay: Antiviral activity was determined against Influenza virus A(strain Ishikawa) in MDCK cells by measuring concentration required to reduce virus induced cytopathogenicity by 50%.; type: functional, cell-based; details: Canis lupus familiaris
Outline: (§3)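 Tested in MDCK cells, with compound applied right after infection and left on. Cytopathic effect of influenza A (Ishikawa) or B (Singapore) was read at day 5 pi. IC50 is the concentration halving cytopathogenicity, in µg/mL.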

MDCK [20] = assay: Antiviral activity was determined against Influenza virus B(strain Singapore) MDCK cells by measuring concentration required to reduce virus induced cytopathogenicity by 50%.; type: functional, cell-based; details: Canis lupus familiaris; outline: as §3
Homo sapiens [21] = organism: Homo sapiens; assay: Cytotoxical effect against PBL cell lines was determined by reduction of cellular viability. data represent mean value of at least two separate experiments.; type: functional; outline: as §1
[22] = target: Human immunodeficiency virus type 1 protease (Human immunodeficiency virus 1, UniProt Q72874); assay: Inhibition of HIV -1 protease
Outline: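 Purified HIV-1 protease with the peptide substrate Ala-Ser-Glu-Asn-Tyr-Pro-Ile-Val-Glu-amide. Cleavage quantified by reverse-phase HPLC. Compounds tested as ammonium salts. Values are means of at least two experiments.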

Homo sapiens [23] = organism: Homo sapiens; assay: Inhibition of p24 production in Peripheral blood lymphocytes; type: functional, organism-based
Outline: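 Phytohemagglutinin-stimulated peripheral blood lymphocytes infected with HIV-1 WUJO. Read-out is virion-associated p24 production. Compounds tested as ammonium salts. Values are means of at least two experiments.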

Vero [24] = assay: Anti viral activity against Vero cellular cytotoxicity by minimum cytotoxic concentration that causes a microscopically detectable alteration of normal cell morphology after 2 day of treatment.; type: functional; details: Chlorocebus sabaeus, 48 h
Vero [25] = assay: Antiviral activity was determined against Junin virus in Vero cells by measuring concentration required to reduce virus induced cytopathogenicity by 50%.; type: functional, cell-based; details: Chlorocebus sabaeus
Vero [26] = assay: Antiviral activity was determined against Tacaribe virus in Vero cells by measuring concentration required to reduce virus induced cytopathogenicity by 50%.; type: functional, cell-based; details: Chlorocebus sabaeus
CCRF-CEM [27] = assay: Cytotoxical effect against CEM cell lines was determined by reduction of cellular viability; type: functional; details: Homo sapiens; outline: as §1
HEL [28] = assay: Antiviral activity against HEL cells by measuring minimum cytotoxic concentration that causes a microscopically detectable alteration of normal cell morphology after 2 day of treatment.; type: functional; details: Homo sapiens, 48 h
HeLa [29] = assay: Antiviral activity against HeLa cells by measuring minimum cytotoxic concentration that causes a microscopically detectable alteration of normal cell morphology after 2 day of treatment.; type: functional; details: Homo sapiens, 48 h
MOLT-4 [30] = assay: Giant cell formation between HIV-1 (HTLV-IIIB) infected HUT-78 cells and uninfected MOLT-4(clone-8)cells; type: functional, cell-based; details: Homo sapiens; outline: as §2
MOLT-4 [31] = assay: Giant cell formation between HIV-2 (LAV-2 rod) infected HUT-78 cells and uninfected MOLT-4(clone-8)cells; type: functional, cell-based; details: Homo sapiens; outline: as §2
MT4 [32] = assay: Cytotoxical effect against MT-4 cell lines was determined by reduction of cellular viability; type: functional; details: Homo sapiens; outline: as §1
MDCK [33] = assay: Antiviral activity against MDCK cells by measuring minimum cytotoxic concentration that causes a microscopically detectable alteration of normal cell morphology after 2 day of treatment.; type: functional; details: Canis lupus familiaris, 48 h
Vero [34] = assay: Antiviral activity against Vero cells by measuring minimum cytotoxic concentration that causes a microscopically detectable alteration of normal cell morphology after 2 day of treatment.; type: functional; details: Chlorocebus sabaeus, 48 h
Homo sapiens [35] = organism: Homo sapiens; assay: Cytotoxical effect against PBL cell lines was determined by reduction of cellular viability; type: functional; outline: as §1

Sequence of Human immunodeficiency virus type 1 integrase (Q7ZJM1 whole entry): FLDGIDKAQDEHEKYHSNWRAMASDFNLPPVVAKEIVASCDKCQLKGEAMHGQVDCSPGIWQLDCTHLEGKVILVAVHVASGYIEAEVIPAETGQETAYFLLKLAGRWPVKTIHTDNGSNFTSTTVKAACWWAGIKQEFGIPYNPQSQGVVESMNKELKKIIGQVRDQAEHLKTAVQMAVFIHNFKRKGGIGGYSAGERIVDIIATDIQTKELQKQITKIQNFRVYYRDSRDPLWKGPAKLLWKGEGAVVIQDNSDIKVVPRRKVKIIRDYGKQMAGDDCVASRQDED

Structure (SMILES) | IC50 (HEL [3]) | IC50 (HEL [4]) | IC50 (HEL [5]) | IC50 (HEL [6]) | IC50 (HEL [7]) | IC50 (HEL [8]) | IC50 (HEL [9]) | IC50 (HeLa [11]) | IC50 [12] | IC50 (MT4 [16]) | IC50 (MT4 [17]) | IC50 (MDCK [19]) | IC50 (MDCK [20]) | IC50 [22] | IC50 (Homo sapiens [23]) | IC50 (Vero [25]) | IC50 (Vero [26]) | CC50 (CCRF-CEM [27]) | MCC (HEL [28]) | MCC (HeLa [29]) | other results
CCCCCC=C(c1cc(Cl)c(O)c(C(=O)NO)c1)c1cc(Cl)c(O)c(C(=O)NO)c1 | > 5 µM | 5 µM | > 5 µM | 5 µM | > 5 µM | 5 µM | > 20 µM | > 4 µM | 4 µM | > 40 µM | 21.9 µM | > 4 µM | > 4 µM | 58 µM | 112 µM | > 2 µM | > 2 µM |  |  |  | CC50 (CCRF-CEM [1]): 36.2 µM; CC50 (HEL [2]): 20 µM; CC50 (HeLa [10]): 4 µM; IC50 (MOLT-4 [13]): 8 µM; IC50 (MOLT-4 [14]): 40 µM; CC50 (MT4 [15]): > 40 µM; CC50 (MDCK [18]): 4 µM; CC50 (Homo sapiens [21]): 148 µM; CC50 (Vero [24]): 5 µM
O=C(O)c1cc(C(=CCC23CC4CC(CC(C4)C2)C3)c2cc(Cl)c(O)c(C(=O)O)c2)cc(Cl)c1O | > 20 µg/mL | > 5 µg/mL | > 5 µg/mL | > 5 µg/mL | 11 µg/mL | > 5 µg/mL | > 5 µg/mL | 4 µg/mL | 7 µM |  | > 40 µM | > 4 µg/mL | > 4 µg/mL | 0.37 µM | 148 µM | > 20 µg/mL | > 20 µg/mL | 105 µM | 50 µg/mL | 20 µg/mL | IC50 (MOLT-4 [30]): > 40 µM; IC50 (MOLT-4 [31]): > 40 µM; CC50 (MT4 [32]): > 40 µM; MCC (MDCK [33]): 4 µg/mL; MCC (Vero [34]): 50 µg/mL; CC50 (Homo sapiens [35]): 185 µM
CC(CCC=C(c1cc(Cl)c(O)c(C(=O)O)c1)c1cc(Cl)c(O)c(C(=O)O)c1)[C@H]1CC[C@H]2[C@@H]3CC[C@@H]4CCCC[C@]4(C)[C@H]3CC[C@]12C (some centres not stated) | > 20 µg/mL | > 20 µg/mL | > 20 µg/mL | > 20 µg/mL | > 20 µg/mL | 13 µg/mL | > 20 µg/mL | 4 µg/mL | 2.2 µM | > 31.3 µM | 27.2 µM | > 12 µg/mL | > 20 µg/mL | 1.5 µM | 39 µM | > 5 µg/mL | > 5 µg/mL | 69.5 µM | 50 µg/mL | 100 µg/mL | IC50 (MOLT-4 [30]): 24 µM; IC50 (MOLT-4 [31]): 40 µM; CC50 (MT4 [32]): 31.4 µM; MCC (MDCK [33]): 20 µg/mL; MCC (Vero [34]): 20 µg/mL; CC50 (Homo sapiens [35]): 135 µM

Reference: ChEMBL document CHEMBL1128227, “Cosalane analogues with enhanced potencies as inhibitors of HIV-1 protease and integrase” (J Med Chem, 1995)
